Results pooled from the literature.
Lines come from different studies, so protocols differ. ≈ marks a conversion by molar mass, not a printed value.

O=[N+]([O-])c1cccc(-c2nc3ccccc3[nH]2)c1
IC50 (human Rhabdomyosarcoma cell; cell growth or viability, MTT; 48 h): 50.3 µM

C/C=C(\C)c1cc(OC(=O)c2c(O)c(C)c(O)c(Cl)c2/C(C)=C/C)c(C)c(O)c1C(=O)O
MIC (Enterococcus gallinarum; microbial growth, broth dilution; GALLINARUM): 64 µg/mL (≈ 139 µM)

CCOc1ccc(-c2nc3ccccc3[nH]2)cc1
IC50 (human Rhabdomyosarcoma cell; cell growth or viability, MTT; 48 h): 25.1 µM

C[C@@H](Oc1cc(-c2cnn(C3CCNCC3)c2)cnc1N)c1c(Cl)ccc(F)c1Cl
inhibition (NCI-H3122; cell growth or viability, MTT; 5 µg/mL, 72 h): 85.8%

CN(C)[C@@H]1C(O)=C(C(N)=O)C(=O)[C@@]2(O)C(O)=C3C(=O)c4c(cnc(-c5ccccc5)c4O)C[C@H]3C[C@@H]12.Cl.Cl
MIC (Enterobacter cloacae; microbial growth, broth dilution; ATCC13047): > 32 µg/mL

Cc1ccc2nc(-c3ccc(Cl)cc3)[nH]c2c1
IC50 (human Rhabdomyosarcoma cell; cell growth or viability, MTT; 48 h): 48.3 µM

CC(C)CCNc1nc(Cl)c2c(c1O)C(=O)C1=C(O)[C@]3(O)C(=O)C(C(N)=O)=C(O)[C@@H](N(C)C)[C@@H]3C[C@@H]1C2.Cl.Cl.Cl
MIC (Enterobacter cloacae; microbial growth, broth dilution; ATCC13047): > 32 µg/mL

Cc1cc(Nc2ncc(Cl)c(Nc3ccccc3S(=O)(=O)C(C)C)n2)c(OC(C)C)cc1C1CCNCC1
inhibition (NCI-H3122; cell growth or viability, MTT; 10 µg/mL, 72 h): 93%

CN(C)c1cc(CNCC(C)(C)C)c(O)c2c1C[C@H]1C[C@H]3[C@H](N(C)C)C(O)=C(C(N)=O)C(=O)[C@@]3(O)C(O)=C1C2=O
MIC (Enterobacter cloacae; microbial growth, broth dilution; ATCC13047): 4 µg/mL (≈ 7.19 µM)

O=C(O)c1cn(C2CC2)c2cc(N3CCNCC3)c(F)cc2c1=O
MIC (Serratia marcescens; microbial growth; DSM30121): 0.5 µg/mL (≈ 1.51 µM)
